From ChEMBL document CHEMBL4732207, “Design, Synthesis and Structure-Activity Relationship Studies of Glycosylated Derivatives of Marine Natural Product Lamellarin D” (Eur J Med Chem, 2021)
Values after ≈ are worked out from the molar mass of the structure shown. Active and inactive are the calls of the source. No cut-off for these calls is given here.

How the values were obtained:
[1] = tested on: A549; assay: Cytotoxicity against human A549 cells assessed as reduction in cell viability incubated for 72 hrs by MTT assay; type: functional, cell-based; conditions: A549, 72 h
How it was run: (§1)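 Cells resuspended in DMEM plus 10% FBS and seeded at 5 000 cells/well. They were incubated overnight at 37 °C in 5% CO2, then exposed to serial dilutions for 72 h at 37 °C. Medium was replaced with fresh medium containing 0.5 mg/mL MTT for 4 h, formazan dissolved in DMSO, and A540 read. Proliferation = A540 treated/control ×100%. IC50 is the concentration inhibiting proliferation by 50%.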

[2] = tested on: MDA-MB-231; assay: Induction of cell cycle arrest in human MDA-MB-231 cells assessed as increase in accumulation of G2/M phase incubated for 24 hrs by PI staining based flow cytometry analysis; type: functional; conditions: dose 10-50 nM
How it was run: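 MDA-MB-231 cells (5 × 10^5) seeded in six-well plates, cultured overnight at 37 °C, then treated at 10, 20 or 50 nM for 24 h. Lamellarin D was the positive control at 20 and 50 nM. Cells were trypsinized, washed twice in PBS and fixed in 70% ethanol overnight at −20 °C. After washing, cells were stained with propidium iodide. Phase distribution was read by flow cytometry.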

[3] = tested on: MDA-MB-231; assay: Induction of apoptosis in human MDA-MB-231 cells at 50 nM incubated for 24 hrs by annexin-V-FITC and PI staining based flow cytometry analysis; type: functional, cell-based
[4] = tested on: MDA-MB-231; assay: Cytotoxicity against human MDA-MB-231 cells assessed as reduction in cell viability incubated for 72 hrs by MTT assay; type: functional, cell-based; conditions: MDA-MB-231, 72 h; how it was run: as §1
[5] = tested on: HepG2; assay: Cytotoxicity against human HepG2 cells assessed as reduction in cell viability incubated for 72 hrs by MTT assay; type: functional, cell-based; conditions: HepG2, 72 h; how it was run: as §1
[6] = tested on: HCT-116; assay: Cytotoxicity against human HCT-116 cells assessed as reduction in cell viability incubated for 72 hrs by MTT assay; type: functional, cell-based; conditions: HCT-116, 72 h; how it was run: as §1
[7] = tested on: HGC-27; assay: Cytotoxicity against human HGC-27 cells assessed as reduction in cell viability incubated for 72 hrs by MTT assay; type: functional, cell-based; conditions: HGC-27, 72 h; how it was run: as §1
[8] = Aqueous solubility of compound in deionized water by HPLC-HRMS analysis; type: physicochemical; conditions: buffer
[9] = biological target: T1, DNA topoisomerase 1 (Homo sapiens) (UniProt P11387); assay: Inhibition of topoisomerase 1 (unknown origin) assessed as reduction in relaxation of supercoiled plasmid pBR322 DNA at 10 uM incubated for 30 mins by agarose gel electrophoresis
T1 sequence (whole entry): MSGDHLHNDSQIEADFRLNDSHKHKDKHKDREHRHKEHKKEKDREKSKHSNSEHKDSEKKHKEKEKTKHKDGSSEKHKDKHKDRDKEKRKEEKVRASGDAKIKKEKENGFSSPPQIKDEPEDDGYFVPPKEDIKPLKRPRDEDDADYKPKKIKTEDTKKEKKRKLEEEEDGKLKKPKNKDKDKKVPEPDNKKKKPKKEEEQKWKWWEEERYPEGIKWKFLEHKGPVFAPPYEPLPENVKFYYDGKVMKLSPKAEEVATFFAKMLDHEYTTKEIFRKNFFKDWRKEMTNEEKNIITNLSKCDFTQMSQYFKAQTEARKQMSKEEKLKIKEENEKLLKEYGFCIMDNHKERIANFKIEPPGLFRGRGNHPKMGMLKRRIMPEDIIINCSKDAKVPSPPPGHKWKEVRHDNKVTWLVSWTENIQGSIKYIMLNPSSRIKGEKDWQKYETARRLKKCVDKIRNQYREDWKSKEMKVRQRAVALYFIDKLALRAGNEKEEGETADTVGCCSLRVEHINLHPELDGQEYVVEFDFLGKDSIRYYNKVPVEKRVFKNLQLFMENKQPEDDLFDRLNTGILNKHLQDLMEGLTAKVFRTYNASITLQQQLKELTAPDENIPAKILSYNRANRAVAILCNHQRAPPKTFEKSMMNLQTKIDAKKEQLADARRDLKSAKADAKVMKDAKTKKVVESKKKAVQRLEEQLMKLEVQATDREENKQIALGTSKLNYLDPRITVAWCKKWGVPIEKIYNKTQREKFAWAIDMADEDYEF
How it was run: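 Reaction mix held 10X Topo I buffer, supercoiled pBR322 (250 ng), Topo I (2 U) and compound at 10 µM, incubated 37 °C for 30 min. Stopped with 10% SDS, then proteinase K digestion for 30 min. Products run on 1% agarose without stain, post-stained with 4s Green for 50 min and imaged under UV. Read-out is loss of relaxation.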

Row | Compound | IC50 [1] [nM] | Activity [2] | Activity [3] | IC50 [4] [nM] | IC50 [5] [nM] | IC50 [6] [nM] | IC50 [7] [nM] | solubility [8] [nM] | inhibition [9]
1 | COc1cc(-c2c3c4cc(OC)c(O[C@@H]5O[C@H](CO)[C@@H](O)[C@H](O)[C@H]5O)cc4oc(=O)c3n3ccc4cc(O)c(OC)cc4c23)ccc1O | 3 | Dose-dependent effect | Active | 34 | 15 | 10 | 162 | 2 (≈ 1.32 ng/mL) | 
2 | COc1cc(-c2c3c4cc(OC)c(O)cc4oc(=O)c3n3ccc4cc(O[C@H]5O[C@H](CO)[C@@H](O)[C@H](O)[C@@H]5O)c(OC)cc4c23)ccc1O | 3240 |  |  | 1990 | 3880 | 1420 | 219 | 0.23 (≈ 0.152 ng/mL) | 
3 | COc1cc(-c2c3c4cc(OC)c(O)cc4oc(=O)c3n3ccc4cc(O)c(OC)cc4c23)ccc1O [LAMELLARIN D] | 4 | Dose-dependent effect |  | 31 | 88 | 25 | 236 | 0.56 (≈ 0.28 ng/mL) | Active
4 | COc1cc2c(cc1O)oc(=O)c1c2c(-c2ccc(O[C@@H]3O[C@H](CO)[C@@H](O)[C@H](O)[C@H]3O)c(OC)c2)c2c3cc(OC)c(O[C@@H]4O[C@H](CO)[C@@H](O)[C@H](O)[C@H]4O)cc3ccn21 | 13700 |  |  | 13300 | 40100 | 5280 | 27100 | 96.75 (≈ 79.7 ng/mL) | Active
5 | COc1cc(-c2c3c4cc(OC)c(O[C@H]5O[C@H](CO)[C@@H](O)[C@H](O)[C@@H]5O)cc4oc(=O)c3n3ccc4cc(O)c(OC)cc4c23)ccc1O | 374 |  |  | 316 | 570 | 206 | 137 | 0.37 (≈ 0.245 ng/mL) | 
6 | COc1cc(-c2c3c4cc(OC)c(O)cc4oc(=O)c3n3ccc4cc(O[C@@H]5O[C@H](CO)[C@H](O)[C@H](O)[C@H]5O)c(OC)cc4c23)ccc1O | 13 |  |  | 18 | 48 | 37 | 114 | 235.82 (≈ 156 ng/mL) | 
7 | COc1cc(-c2c3c4cc(OC)c(O[C@@H]5O[C@H](CO)[C@@H](O)[C@H](O)[C@H]5O)cc4oc(=O)c3n3ccc4cc(O[C@@H]5O[C@H](CO)[C@@H](O)[C@H](O)[C@H]5O)c(OC)cc4c23)ccc1O | 26 |  |  | 36 | 118 | 40 | 74 | 182.31 (≈ 150 ng/mL) | 
8 | COc1cc(-c2c3c4cc(OC)c(O)cc4oc(=O)c3n3ccc4cc(O[C@@H]5O[C@H](CO)[C@@H](O)[C@H](O)[C@H]5O)c(OC)cc4c23)ccc1O | 47 |  |  | 32 | 24 | 14 | 114 | 257.78 (≈ 171 ng/mL) | 
9 | COc1cc2c(ccn3c2c(-c2ccc(O[C@@H]4O[C@H](CO)[C@@H](O)[C@H](O)[C@H]4O)c(OC)c2)c2c4cc(OC)c(O[C@@H]5O[C@H](CO)[C@@H](O)[C@H](O)[C@H]5O)cc4oc(=O)c23)cc1O | 16400 |  |  | 7370 | 28800 | 6770 | 7220 | 257.55 (≈ 212 ng/mL) | Active
10 | COc1cc(-c2c3c4cc(OC)c(O[C@@H]5O[C@H](CO)[C@@H](O)[C@H]5O)cc4oc(=O)c3n3ccc4cc(O)c(OC)cc4c23)ccc1O | 2860 |  |  | 2690 | 627 | 1160 | 862 |  | 
11 | COc1cc(-c2c3c4cc(OC)c(O[C@@H]5O[C@H](CO)[C@H](O)[C@H](O)[C@H]5O)cc4oc(=O)c3n3ccc4cc(O)c(OC)cc4c23)ccc1O | 20 |  |  | 25 | 58 | 18 | 90 | 0.12 (≈ 0.0794 ng/mL) | 
12 | COc1cc2c(cc1O)oc(=O)c1c2c(-c2ccc(O[C@@H]3O[C@H](CO)[C@H](O)[C@H](O)[C@H]3O)c(OC)c2)c2c3cc(OC)c(O)cc3ccn21 | > 50000 |  |  | > 50000 | > 50000 | 13700 | 16600 | 0.49 (≈ 0.324 ng/mL) | Active
13 | COc1cc2c(cc1O)oc(=O)c1c2c(-c2ccc(O[C@@H]3O[C@H](CO)[C@@H](O)[C@H](O)[C@H]3O)c(OC)c2)c2c3cc(OC)c(O)cc3ccn21 | > 50000 |  |  | > 50000 | 42900 | 26200 | > 50000 | 0.41 (≈ 0.271 ng/mL) | Active
14 | COc1cc2c(cc1O)oc(=O)c1c2c(-c2ccc(O[C@H]3O[C@H](CO)[C@@H](O)[C@H](O)[C@@H]3O)c(OC)c2)c2c3cc(OC)c(O)cc3ccn21 | > 50000 |  |  | > 50000 | > 50000 | > 50000 | 31300 | 0.14 (≈ 0.0926 ng/mL) | Active
15 | COc1cc2c(cc1O)oc(=O)c1c2c(-c2ccc(O[C@@H]3O[C@H](CO)[C@@H](O)[C@H]3O)c(OC)c2)c2c3cc(OC)c(O)cc3ccn21 | 659 |  |  | 2110 | 332 | 614 | 224 |  | 
16 | COc1cc(-c2c3c4cc(OC)c(O)cc4oc(=O)c3n3ccc4cc(O[C@@H]5O[C@H](CO)[C@@H](O)[C@H]5O)c(OC)cc4c23)ccc1O | 4120 |  |  | 5080 | 937 | 1280 | 1240 |  | 
